The target in series [1] is 3',5'-cyclic-AMP phosphodiesterase 4B (Homo sapiens, UniProt Q07343). Nature of the series: Inhibition of full length recombinant human PDE4B1 expressed in Sf21 insect cells using cAMP as substrate by scintillation proximity assay. Background: Scintillation proximity formats need no separation of bound from free tracer.
Series [2] can be described thus: Selectivity ratio of Ki for full length recombinant human PDE4B1 to Ki for full length Trypanosoma brucei PDEB1.
Series [3] has as its target T1, Class 1 phosphodiesterase PDEB1 (Trypanosoma brucei, UniProt Q8WQX9).
T1 sequence (Q8WQX9 whole entry): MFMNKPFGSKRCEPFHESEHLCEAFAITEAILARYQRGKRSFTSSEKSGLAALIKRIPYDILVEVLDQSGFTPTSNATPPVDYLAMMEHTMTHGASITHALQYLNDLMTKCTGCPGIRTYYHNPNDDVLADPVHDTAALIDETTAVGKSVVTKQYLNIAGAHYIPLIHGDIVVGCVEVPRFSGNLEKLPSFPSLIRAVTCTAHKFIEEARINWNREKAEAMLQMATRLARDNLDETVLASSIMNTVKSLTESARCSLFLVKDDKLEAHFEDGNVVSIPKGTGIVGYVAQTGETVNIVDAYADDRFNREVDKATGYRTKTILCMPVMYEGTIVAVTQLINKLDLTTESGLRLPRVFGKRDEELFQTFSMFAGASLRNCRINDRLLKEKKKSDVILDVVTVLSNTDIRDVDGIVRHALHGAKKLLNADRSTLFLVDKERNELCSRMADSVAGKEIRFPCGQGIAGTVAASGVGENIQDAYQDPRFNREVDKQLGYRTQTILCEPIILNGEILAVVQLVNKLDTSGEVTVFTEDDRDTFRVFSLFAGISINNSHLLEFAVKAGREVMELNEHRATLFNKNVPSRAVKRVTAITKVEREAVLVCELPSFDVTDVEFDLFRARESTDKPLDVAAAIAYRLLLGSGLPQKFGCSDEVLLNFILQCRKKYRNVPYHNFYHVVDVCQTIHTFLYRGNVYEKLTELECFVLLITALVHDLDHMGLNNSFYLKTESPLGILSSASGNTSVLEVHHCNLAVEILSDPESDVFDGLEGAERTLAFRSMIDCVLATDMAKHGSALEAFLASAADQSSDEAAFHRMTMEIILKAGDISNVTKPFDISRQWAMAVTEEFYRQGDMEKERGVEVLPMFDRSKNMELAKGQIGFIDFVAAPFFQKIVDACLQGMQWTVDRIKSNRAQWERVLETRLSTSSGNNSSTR
Nature of the series: Inhibition of full length Trypanosoma brucei PDEB1 expressed in Sf21 insect cells using cAMP as substrate by scintillation proximity assay. The procedure, abridged: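 Enzyme amount set so that under 20% of substrate was consumed. Ki reported as mean ± SD of at least two independent experiments.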

In series [4] the target is T2, Class 1 phosphodiesterase PDEB1 (Trypanosoma brucei) (UniProt Q8WQX9).
T2 sequence (whole entry): T1 sequence (Q8WQX9 whole entry)
Nature of the series: Inhibition of PDEB1 in bloodstream form of Trypanosoma brucei Lister 427 assessed as increase in intracellular cAMP levels at 0.025 uM after 5 hrs by ELISA. The class given is cell-based. The procedure, abridged:
(§1)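 Log-phase bloodstream forms in HMI-9/FBS at 2 × 10^6 cells/mL, 6 mL subcultures; test drug 0.1–10 μM, reference inhibitor 0.3 μM, pentamidine 0.025 μM or no drug; 5 h at 37 °C, 5% CO2. 5 × 10^6 cells pelleted, lysed 20 min on ice in 0.1 M HCl, supernatant frozen for cAMP. Duplicates; mean of four determinations ± SEM; Student's t-test.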
(In general: Cyclic AMP is a second messenger, typically raised through Gs and lowered through Gi signalling.)

The subject of series [5] is Trypanosoma brucei. Nature of the series: Antitrypanosomal activity against trypomastigote form of Trypanosoma brucei Squib 427 assessed as parasite growth inhibition after 72 hrs by resazurin assay. The conditions noted are these: Squib 427, 72 h. Type of series: functional, organism-based. The procedure, abridged: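 Suramin-sensitive Squib-427 bloodstream trypomastigotes grown in HMI-9 + 10% FCS at 37 °C, 5% CO2. About 1.5 × 10^4 parasites per well exposed to five concentrations (64, 16, 4, 1, 0.25 μM), DMSO ≤0.5% final. After 72 h, resazurin added and absorbance read at 540 nm 4 h later, expressed as % of blank controls. Suramin reference; IC50 from triplicate experiments, mean ± SD.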
Background: Resazurin is reduced to fluorescent resorufin, in cell work by metabolically active cells.

In series [6] the test system is MRC5. Nature of the series: Cytotoxicity against human MRC5 cells assessed as decrease in cell viability after 72 hrs by resazurin assay. The class given is cell-based. The conditions noted are these: mrc5, 72 h.
Series [7] concerns the target T2, Class 1 phosphodiesterase PDEB1 (Trypanosoma brucei). Nature of the series: Inhibition of PDEB1 in bloodstream form of Trypanosoma brucei Lister 427 assessed as increase in intracellular cAMP levels at 0.3 uM after 5 hrs by ELISA. The class given is cell-based. The procedure, abridged:
as §1

Series [8] has as its system Trypanosoma brucei. Nature of the series: Antitrypanosomal activity against bloodstream form of Trypanosoma brucei Lister 427 assessed as appearance of rounded cells with multiple flagella at 10 uM after 12 hrs by DAPI staining-based fluorescence microscopic method. Type of series: functional, organism-based. The procedure, abridged: (§2)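 Bloodstream-form trypanosomes seeded at 2 × 10^5 cells/mL with 10 μM drug; samples taken at 0, 6, 12 and 24 h, pelleted at 4 °C, washed in PBS pH 7.4, air-dried on slides, fixed 15 min in 4% formaldehyde/PBS, mounted with DAPI. Nuclei, kinetoplasts, cell division and morphology were scored by brightfield and fluorescence microscopy.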

Series [9] relates to Trypanosoma brucei. Nature of the series: Antitrypanosomal activity against bloodstream form of Trypanosoma brucei Lister 427 assessed as appearance of misshapen cells at 10 uM after 24 hrs by DAPI staining-based fluorescence microscopic method. Type of series: functional, organism-based. A digest of the protocol:
as §2

Series [10] has as its target T2, Class 1 phosphodiesterase PDEB1 (Trypanosoma brucei). Nature of the series: Inhibition of PDEB1 in bloodstream form of Trypanosoma brucei Lister 427 assessed as increase in intracellular cAMP levels after 5 hrs by ELISA. Type of series: cell-based. A digest of the protocol: as §1
For series [11], the system named is Trypanosoma brucei. Nature of the series: Antitrypanosomal activity against bloodstream form of Trypanosoma brucei Lister 427 assessed as defect in cytokinesis at 10 uM after 6 hrs by DAPI staining-based fluorescence microscopic method. Type of series: functional, organism-based. The procedure, abridged:
as §2

For orientation: Ki means a measure of affinity in units of concentration, obtained from inhibition or displacement. The term CC50 denotes the concentration at which the toxic effect on the cells reaches its halfway point.

SMILES strings stand for the structures. The source made the active and inactive calls. The rule behind the calls is not given here.

3',5'-cyclic-AMP phosphodiesterase 4B, sequence (Q07343 whole entry): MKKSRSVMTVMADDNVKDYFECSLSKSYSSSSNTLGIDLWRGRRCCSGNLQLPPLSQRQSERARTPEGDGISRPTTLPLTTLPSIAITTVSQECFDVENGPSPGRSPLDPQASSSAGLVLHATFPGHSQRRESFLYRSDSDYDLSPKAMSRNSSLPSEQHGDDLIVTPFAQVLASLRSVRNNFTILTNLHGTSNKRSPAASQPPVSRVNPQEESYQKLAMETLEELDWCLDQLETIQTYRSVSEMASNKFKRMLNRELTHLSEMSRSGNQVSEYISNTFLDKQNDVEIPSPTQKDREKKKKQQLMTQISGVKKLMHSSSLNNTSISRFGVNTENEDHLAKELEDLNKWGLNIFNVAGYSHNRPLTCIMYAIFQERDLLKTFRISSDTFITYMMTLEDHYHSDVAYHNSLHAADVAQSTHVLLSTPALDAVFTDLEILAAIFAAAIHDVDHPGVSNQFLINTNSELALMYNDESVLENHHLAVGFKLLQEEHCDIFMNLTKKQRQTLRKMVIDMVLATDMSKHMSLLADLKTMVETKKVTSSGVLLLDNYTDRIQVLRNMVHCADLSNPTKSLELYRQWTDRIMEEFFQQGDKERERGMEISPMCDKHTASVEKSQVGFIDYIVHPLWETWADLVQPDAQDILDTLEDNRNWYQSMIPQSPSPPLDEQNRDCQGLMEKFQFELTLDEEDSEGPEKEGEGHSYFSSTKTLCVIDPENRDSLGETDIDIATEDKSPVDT

Take `COc1ccc(C2=NN(C3CCCCCC3)C(=O)[C@@H]3CC=CC[C@H]23)cc1-c1ccc(C(=O)NCCNC(C)=O)cc1` (relative stereo): the Ki was 3.98 µM in [1] and 0.794 µM in series [3]. Moreover, the Ratio Ki in series [2] was determined as 5.
For `COc1ccc(C2=NN(C3CCCCCC3)C(=O)[C@@H]3CC=CC[C@H]23)cc1-c1ccc(C(=O)NCC(=O)NC(C)C)cc1` (relative stereo), in that order: 6.31 µM, 2 µM and 4.
On to `COc1ccc(C2=NN(C3CCCCCC3)C(=O)[C@@H]3CC=CC[C@H]23)cc1-c1ccc(C(=O)N2CC(=O)N(C)C2)cc1` (relative stereo), for which, in [2], the Ratio Ki was 1.4.
Turning to `N=C(N)c1ccc(OCCCCCOc2ccc(C(=N)N)cc2)cc1`, in series [4], the inhibition entry was “inactive”.
For the compound `COc1ccc(C2=NN(C3CCCCCC3)C(=O)[C@@H]3CC=CC[C@H]23)cc1-c1ccc(C(=O)N(C)CC(N)=O)cc1` (relative stereo), the inhibitory constant (Ki) in series [1] was 2.51 µM; in [3] it was 0.398 µM. In addition, the Ratio Ki in [2] was 7.
In the case of `Cc1ccc(C(=O)Nc2ccc(S(=O)(=O)O)c3cc(S(=O)(=O)O)cc(S(=O)(=O)O)c23)cc1NC(=O)c1cccc(NC(=O)Nc2cccc(C(=O)Nc3cc(C(=O)Nc4ccc(S(=O)(=O)O)c5cc(S(=O)(=O)O)cc(S(=O)(=O)O)c45)ccc3C)c2)c1` [SURAMIN], the IC50 in series [5] (read-out: pIC50 (converted)) was 0.0398 µM.
As to `COc1ccc(C2=NN(C3CCCCCC3)C(=O)[C@@H]3CC=CC[C@H]23)cc1-c1ccc(C#N)cc1` (relative stereo), the Ki in series [1] is 0.0316 µM; in [3] it was 0.501 µM. For the same compound, the Ratio Ki in [2] was found to be 0.1.
As to `COc1ccc(C2=NN(C3CCCCCC3)C(=O)[C@@H]3CC=CC[C@H]23)cc1-c1ccc(C(=O)N2CNC(=O)C2)cc1` (relative stereo), the Ratio Ki in [2] was 1.
Consider `CNC(=O)CNC(=O)c1ccc(-c2cc(C3=NN(C4CCCCCC4)C(=O)[C@@H]4CC=CC[C@H]34)ccc2OC)cc1` (relative stereo), for which the inhibitory constant (Ki) in series [1] is 2.51 µM; in series [3], 0.398 µM. The Ratio Ki in [2] came to 6.
For the compound `COc1ccc(C2=NN(C3CCCCCC3)C(=O)[C@H]3CC=CC[C@@H]23)cc1-c1ccc(C(=O)NCC(N)=O)cc1`, the inhibitory constant (Ki) in series [1] was 50.1 µM; in [3], 3.98 µM.
With `COc1ccc(C2=NN(C3CCCCCC3)C(=O)[C@@H]3CC=CC[C@H]23)cc1-c1ccc(C(=O)N2CC[C@@H](O)C2)cc1` (racemic), the Ratio Ki in series [2] is 9.
Regarding `COc1ccc(C2=NN(C3CCCCCC3)C(=O)[C@@H]3CC=CC[C@H]23)cc1-c1ccc(C(=O)NCC(=O)N(C)C)cc1` (relative stereo), the Ki is 3.16 µM in series [1] and 0.794 µM in series [3]. In addition, in [2], the Ratio Ki amounted to 4.
`COc1ccc(C2=NN(C(C)C)C(=O)[C@@H]3CC=CC[C@H]23)cc1-c1ccc(C(=O)NCC(N)=O)cc1` (relative stereo): the values for the Ki in series [1] and in series [3] were 2 µM and 0.1 µM, respectively. The IC50 in [5] (read-out: IC50) was found to be 6.7 µM. The CC50 in series [6] was determined as 35 µM.
Regarding `COCCNC(=O)CNC(=O)c1ccc(-c2cc(C3=NN(C4CCCCCC4)C(=O)[C@@H]4CC=CC[C@H]34)ccc2OC)cc1` (relative stereo), the Ki was 3.98 µM in series [1] and 0.501 µM in [3]. The Ratio Ki in series [2] was 8.
Turning to `COc1ccc(C2=NN(C3CCCCCC3)C(=O)[C@@H]3CC=CC[C@H]23)cc1-c1ccc(C(=O)N2CCC(=O)C2)cc1` (relative stereo), in [2], the Ratio Ki worked out at 3.
With `COCCNC(=O)c1ccc(-c2cc(C3=NN(C4CCCCCC4)C(=O)[C@@H]4CC=CC[C@H]34)ccc2OC)cc1` (relative stereo), the inhibition constant (Ki) in series [1] was 2 µM; in series [3], 0.316 µM. The Ratio Ki in [2] came out at 7.
For `COc1ccc(C2=NN(C3CCCCCC3)C(=O)[C@@H]3CC=CC[C@H]23)cc1-c1ccc(C(N)=O)cc1` (relative stereo), in that order: 0.158 µM, 0.158 µM and 1.
The matching figures for `COc1ccc(C2=NN(C3CCCCCC3)C(=O)[C@@H]3CC=CC[C@H]23)cc1-c1ccc(C(=O)NCCC(N)=O)cc1` (relative stereo): 1 µM, 0.501 µM and 2.
For `COc1ccc(C2=NN(C3CCCCCC3)C(=O)[C@@H]3CC=CC[C@H]23)cc1-c1cccc(C(=O)O)c1` (relative stereo), in that order: 12.6 µM, 7.94 µM and 2.
Turning to `COc1ccc(C2=NN(C(C)C)C(=O)[C@@H]3CC=CC[C@H]23)cc1-c1ccc(C(=O)N2CC[C@@H](O)C2)cc1` (racemic), the Ratio Ki in series [2] was found to be 15.
Turning to `COc1ccc(C2=NN(C3CCCCCC3)C(=O)[C@@H]3CC=CC[C@H]23)cc1-c1ccc(C(=O)NCC(=O)NCCO)cc1` (relative stereo), the inhibitory constant (Ki) in series [1] is 3.16 µM; in series [3] it was 0.398 µM. Further, the Ratio Ki in series [2] worked out at 7.
In the case of `COc1ccc(C2=NN(C(C)C)C(=O)[C@@H]3CC=CC[C@H]23)cc1-c1ccc(C(=O)N2CCC[C@@H]2C(N)=O)cc1` (racemic), the Ratio Ki in series [2] was found to be 18.
Regarding `O=C(Nc1c(Cl)cncc1Cl)c1ccc(OC(F)F)c(OCC2CC2)c1` [ROFLUMILAST], the Ki in series [3] is 3.16 µM.
For `COc1ccc(C2=NN(C3CCCCCC3)C(=O)[C@@H]3CC=CC[C@H]23)cc1-c1ccc(C(=O)O)cc1` (relative stereo), the inhibitory constant (Ki) in [1] was 7.94 µM; in [3] it was 1.58 µM. Also, the Ratio Ki in series [2] is 5.
`COc1ccc(C2=NN(C3CCCCCC3)C(=O)[C@@H]3CC=CC[C@H]23)cc1OCCCCOc1ccc(-c2nnn[nH]2)cc1`: in [1], the inhibitory constant (Ki) was 0.000631 µM. Also, the inhibition entry in series [7] is “Active”.
Turning to `COc1ccc(C2=NN(C3CCCCCC3)C(=O)[C@@H]3CC=CC[C@H]23)cc1-c1ccc(C(=O)N2CCC[C@@H]2C(N)=O)cc1` (racemic), the Ratio Ki in series [2] came to 13.
`COc1ccc(C2=NN(C3CCCCCC3)C(=O)[C@@H]3CC=CC[C@H]23)cc1-c1ccc(C(=O)NCC(N)=O)cc1` (relative stereo): the outcome in [8], in [9] and in series [11] was Active. For the same compound, the IC50 in series [5] (read-out: IC50) is 5.5 µM. Besides, the inhibition entry in series [10] was “Dose-dependent effect”. In series [6], the 50% cytotoxic concentration (CC50) was found to be 36 µM.

Values taken from ChEMBL document CHEMBL4177766, “Targeting a Subpocket in Trypanosoma brucei Phosphodiesterase B1 (TbrPDEB1) Enables the Structure-Based Discovery of Selective Inhibitors with Trypanocidal Activity” (J Med Chem, 2018).
